Measured values: ChEMBL document CHEMBL2086366, “Chemical optimization of new ligands of the low-density lipoprotein receptor as potential vectors for central nervous system targeting” (J Med Chem, 2012)
*1 amine or outer side, *2 acyl side, *3 side chain or, on linkers, in order; H or OH if unused. Where a SMILES comes first, the peptide text is derived from it. Bridges are numbered along the chain shown (N, C = ends). [ ]: non-standard residue; d: D form. X1 = CSCC[C@@H](C(=O)[*:2])N(C[C@@H](CS[*:3])NC(C)=O)[*:1]

What follows are molecules tested against Low-density lipoprotein receptor (Homo sapiens) (UniProt P01130) (assay: Displacement of S-tagged Ac-DSGL[CMPRLRGC]cDPR-NH2 from human DsRed2-fused LDLR expressed in CHO cells at 10 uM after 1 hr by FRET assay).
Assay type: cell-based
In short: (§1)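 CHO cells stably expressing hLDLR-DsRed2 (Ham-F12, 5% FBS, Geneticin) at 800 000 cells/well were incubated in triplicate with S-tagged reference peptide (10 μM) plus test peptide (10 μM) in Ham-F12/1% BSA, 1 h, 37 °C. Scrambled and untagged peptide controls were included; values are means of at least three points.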

Chain of Low-density lipoprotein receptor (Homo sapiens) (P01130 whole entry, the tested form may be a part): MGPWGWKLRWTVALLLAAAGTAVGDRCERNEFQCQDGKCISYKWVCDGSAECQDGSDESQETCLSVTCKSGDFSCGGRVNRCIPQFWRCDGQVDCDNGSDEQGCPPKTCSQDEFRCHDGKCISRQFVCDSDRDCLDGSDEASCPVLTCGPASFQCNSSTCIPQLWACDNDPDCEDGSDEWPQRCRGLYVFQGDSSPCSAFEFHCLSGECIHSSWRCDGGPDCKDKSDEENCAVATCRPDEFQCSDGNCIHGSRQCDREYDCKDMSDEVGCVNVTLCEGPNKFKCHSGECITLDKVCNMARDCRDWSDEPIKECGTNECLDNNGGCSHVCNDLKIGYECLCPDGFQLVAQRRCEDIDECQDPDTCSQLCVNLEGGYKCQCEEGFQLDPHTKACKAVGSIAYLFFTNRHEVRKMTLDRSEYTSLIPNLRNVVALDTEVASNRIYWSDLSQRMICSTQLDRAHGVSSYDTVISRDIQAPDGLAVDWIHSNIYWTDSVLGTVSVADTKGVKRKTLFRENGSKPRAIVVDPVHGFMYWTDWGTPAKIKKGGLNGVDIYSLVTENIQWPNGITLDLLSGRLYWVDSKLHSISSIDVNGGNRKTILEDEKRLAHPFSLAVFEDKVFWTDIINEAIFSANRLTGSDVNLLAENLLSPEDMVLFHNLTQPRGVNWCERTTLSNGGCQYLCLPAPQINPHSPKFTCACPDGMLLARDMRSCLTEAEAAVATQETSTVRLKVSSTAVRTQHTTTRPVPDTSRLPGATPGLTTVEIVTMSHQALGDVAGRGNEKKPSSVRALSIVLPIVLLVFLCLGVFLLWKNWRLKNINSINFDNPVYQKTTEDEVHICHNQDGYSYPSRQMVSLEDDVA

Q: With CSCC[C@@H]1NC(=O)[C@@H](NC(=O)[C@H](CC(C)C)NC(=O)CNC(=O)[C@H](CO)NC(=O)[C@H](C)NC(C)=O)CSSC[C@@H](C(=O)N[C@@H](CC(=O)O)C(=O)N2CCC[C@H]2C(=O)N[C@@H](CCCNC(=N)N)C(N)=O)NC(=O)CNC(=O)[C@H](CCCNC(=N)N)NC(=O)[C@H](CC(C)C)NC(=O)[C@H](CCCNC(=N)N)NC(=O)[C@@H]2CCCN2C1=O (Ac-ASGLCMPRLRGCDPR-NH2; disulfide 5-12) as the molecule, how does the inhibition read?
A: 55%

Q: How did the inhibition turn out when CSCC[C@@H]1NC(=O)[C@@H](NC(=O)[C@H](CC(C)C)NC(=O)CNC(=O)[C@H](CO)NC(=O)[C@H](CC(=O)O)NC(C)=O)CSSC[C@@H](C(=O)N[C@@H](CC(=O)O)C(=O)N2CCC[C@H]2C(=O)N[C@@H](CCCNC(=N)N)C(N)=O)NC(=O)CNC(=O)[C@H](CCCNC(=N)N)NC(=O)[C@H](CC(C)C)NC(=O)[C@H](C)NC(=O)[C@@H]2CCCN2C1=O (Ac-DSGLCMPALRGCDPR-NH2; disulfide 5-12) was run?
A: 0%

Q: Which inhibition does the source give for CSCC[C@@H]1NC(=O)[C@@H](NC(C)=O)CSC[C@@H](C(N)=O)NC(=O)[C@H](CCCNC(=N)N)NC(=O)[C@@H]2CCCN2C1=O here?
A: 0%

Q: With CSCC[C@@H]1NC(=O)[C@@H](NC(=O)[C@H](CC(C)C)NC(=O)CNC(=O)[C@H](CO)NC(=O)[C@H](CC(=O)O)NC(C)=O)CSSC[C@@H](C(=O)N[C@@H](CC(=O)O)C(=O)N2CCC[C@H]2C(=O)N[C@@H](CCCNC(=N)N)C(N)=O)NC(=O)CNC(=O)[C@H](CCCNC(=N)N)NC(=O)[C@H](C)NC(=O)[C@H](CCCNC(=N)N)NC(=O)[C@@H]2CCCN2C1=O (Ac-DSGLCMPRARGCDPR-NH2; disulfide 5-12) as the molecule, how does the inhibition read?
A: 35%

Q: How did the inhibition turn out when Ac-DSGLCMPRLRGADPR-NH2 was run?
A: 0%

Q: CSCC[C@@H]1NC(=O)[C@@H](NC(=O)[C@H](CC(C)C)NC(=O)CNC(=O)[C@H](CO)NC(=O)[C@H](CC(=O)O)NC(C)=O)CSSC[C@@H](C(=O)N[C@@H](CC(=O)O)C(=O)N2CCC[C@H]2C(=O)N[C@@H](CCCNC(=N)N)C(N)=O)NC(=O)CNC(=O)[C@H](CCCNC(=N)N)NC(=O)[C@H](CC(C)C)NC(=O)[C@H](CCCNC(=N)N)NC(=O)[C@H](C)NC1=O (Ac-DSGLCMARLRGCDPR-NH2; disulfide 5-12) was tested. Which inhibition did it give?
A: 3%

Q: Which inhibition does the source give for CSCC[C@@H]1NC(=O)[C@@H](NC(=O)[C@H](CC(C)C)NC(=O)CNC(=O)[C@H](CO)NC(=O)[C@H](CC(=O)O)NC(C)=O)CSSC[C@@H](C(=O)N[C@@H](CC(=O)O)C(=O)N2CCC[C@H]2C(=O)N[C@@H](CCCNC(=N)N)C(N)=O)NC(=O)CNC(=O)[C@H](CCCNC(=N)N)NC(=O)[C@H](CC(C)C)NC(=O)[C@H](CCCNC(=N)N)NC(=O)[C@@H]2CCCN2C1=O here?
A: 55%

Q: CSCC[C@@H]1NC(=O)[C@@H](NC(=O)[C@H](CC(C)C)NC(=O)CNC(=O)[C@H](CO)NC(=O)[C@H](CC(=O)O)NC(C)=O)CSSC[C@@H](C(=O)N[C@@H](CC(=O)O)C(=O)N2CCC[C@H]2C(=O)N[C@@H](CCCNC(=N)N)C(N)=O)NC(=O)CNC(=O)[C@H](C)NC(=O)[C@H](CC(C)C)NC(=O)[C@H](CCCNC(=N)N)NC(=O)[C@@H]2CCCN2C1=O (Ac-DSGLCMPRLAGCDPR-NH2; disulfide 5-12) was tested. Which inhibition did it give?
A: 2%

Q: With Ac-DSGLAMPRLRGCDPR-NH2 as the molecule, how does the inhibition read?
A: 0%

Q: How did the inhibition turn out when CSCC[C@@H]1NC(=O)[C@@H](NC(=O)[C@H](CC(C)C)NC(=O)CNC(=O)[C@H](CO)NC(=O)[C@H](CC(=O)O)NC(C)=O)CSSC[C@@H](C(=O)N[C@@H](CC(=O)O)C(=O)N2CCC[C@H]2C(=O)N[C@@H](C)C(N)=O)NC(=O)CNC(=O)[C@H](CCCNC(=N)N)NC(=O)[C@H](CC(C)C)NC(=O)[C@H](CCCNC(=N)N)NC(=O)[C@@H]2CCCN2C1=O (Ac-DSGLCMPRLRGCDPA-NH2; disulfide 5-12) was run?
A: 55%

Q: Which inhibition does the source give for CSCC[C@@H]1NC(=O)[C@@H](NC(=O)[C@H](CC(C)C)NC(=O)CNC(=O)[C@H](CO)NC(=O)[C@H](CC(=O)O)NC(C)=O)CSSC[C@@H](C(=O)N[C@@H](C)C(=O)N2CCC[C@H]2C(=O)N[C@@H](CCCNC(=N)N)C(N)=O)NC(=O)CNC(=O)[C@H](CCCNC(=N)N)NC(=O)[C@H](CC(C)C)NC(=O)[C@H](CCCNC(=N)N)NC(=O)[C@@H]2CCCN2C1=O (Ac-DSGLCMPRLRGCAPR-NH2; disulfide 5-12) here?
A: 70%

These molecules were tested against Low-density lipoprotein receptor (Homo sapiens) (UniProt P01130) (assay: Displacement of S-tagged Ac-[cMPRLRGC]c-NH2 from human DsRed2-fused LDLR expressed in CHO cells at 10 uM after 1 hr by FRET assay).
Assay type: cell-based
In short: as §1

Q: CSCC[C@H](NC(=O)[C@@H]1CCCN1C(=O)[C@H]1CSSC[C@H](N)C(=O)NCC(=O)N[C@@H](CCCNC(=N)N)C(=O)N[C@@H](CC(C)C)C(=O)N[C@@H](CCCNC(=N)N)C(=O)N1)C(=O)NC(C)=O was tested. Which inhibition did it give?
A: 34%

Q: CSCC[C@@H]1NC(=O)[C@H](NC(C)=O)CSSC[C@@H](C(N)=O)NC(=O)CNC(=O)[C@H](CCCNC(=N)N)NC(=O)[C@H](CC(C)C)NC(=O)[C@H](CCCN)NC(=O)[C@@H]2CCCN2C1=O was tested. Which inhibition did it give?
A: 28%

Q: How did the inhibition turn out when CSCC[C@@H]1NC(=O)[C@H](NC(C)=O)CSSC[C@@H](C(N)=O)NC(=O)CNC(=O)[C@H](CCCN)NC(=O)[C@H](CC(C)C)NC(=O)[C@H](CCCNC(=N)N)NC(=O)[C@@H]2CCCN2C1=O was run?
A: 0%

Q: How did the inhibition turn out when CSCC[C@@H]1NC(=O)[C@H](NC(C)=O)CSSC[C@@H](C(N)=O)NC(=O)CNC(=O)[C@H](CCCNC(=N)N)NC(=O)[C@H](CC(C)C)NC[C@H](CCCNC(=N)N)NC(=O)[C@@H]2CCCN2C1=O was run?
A: 58%

Q: For CSCC[C@@H]1NC(=O)[C@H](NC(C)=O)CSSC[C@@H](C(N)=O)NC(=O)CNC(=O)[C@H](CCCN)NC(=O)[C@H](CC(C)C)NC(=O)[C@H](CCCN)NC(=O)[C@@H]2CCCN2C1=O, which inhibition is on record?
A: 31%

Q: For CSCC[C@@H]1NC(=O)[C@H](NC(C)=O)CSSC[C@@H](C(N)=O)NC(=O)CNC(=O)[C@H](CCCNC(=N)N)NC[C@H](CC(C)C)NC(=O)[C@H](CCCNC(=N)N)NC(=O)[C@@H]2CCCN2C1=O, which inhibition is on record?
A: 40%

Q: Which inhibition does the source give for CSCC[C@H]1CN2CCC[C@H]2C(=O)N[C@@H](CCCNC(=N)N)C(=O)N[C@@H](CC(C)C)C(=O)N[C@@H](CCCNC(=N)N)C(=O)NCC(=O)N[C@H](C(N)=O)CSSC[C@@H](NC(C)=O)C(=O)N1 here?
A: 33%

Q: Which inhibition does the source give for CC(=O)N[C@@H]1CSSC[C@@H](C(N)=O)NC(=O)CNC(=O)[C@H](CCCNC(=N)N)NC(=O)[C@H](CC(C)C)NC(=O)[C@H](CCCNC(=N)N)NC(=O)[C@@H]2CCCN2C(=O)[C@@H]2CSCN2C1=O here?
A: 0%

Q: With COCC[C@@H]1NC(=O)[C@H](NC(C)=O)CSSC[C@@H](C(N)=O)NC(=O)CNC(=O)[C@H](CCCNC(=N)N)NC(=O)[C@H](CC(C)C)NC(=O)[C@H](CCCNC(=N)N)NC(=O)[C@@H]2CCCN2C1=O as the molecule, how does the inhibition read?
A: 0%

Q: CC(=O)N[C@@H]1CSSC[C@@H](C(N)=O)NC(=O)CNC(=O)[C@H](CCCNC(=N)N)NC(=O)[C@H](CC(C)C)NC(=O)[C@H](CCCNC(=N)N)NC(=O)[C@@H]2CCCN2C(=O)[C@H](Cc2cccs2)NC1=O was tested. Which inhibition did it give?
A: 0%

Q: How did the inhibition turn out when CSCC[C@@H]1NC(=O)[C@H](NC(C)=O)Cc2cn(nn2)CC[C@@H](C(N)=O)NC(=O)CNC(=O)[C@H](CCCNC(=N)N)NC(=O)[C@H](CC(C)C)NC(=O)[C@H](CCCNC(=N)N)NC(=O)[C@@H]2CCCN2C1=O was run?
A: 13%

Q: How did the inhibition turn out when CSCC[C@H](NC(=O)[C@H]1CSSC[C@H](N)C(=O)NCC(=O)N[C@@H](CCCNC(=N)N)C(=O)N[C@@H](CC(C)C)C(=O)N[C@@H](CCCNC(=N)N)C(=O)N2CCC[C@H]2C(=O)N1)C(=O)NC(C)=O was run?
A: 28%

Q: Which inhibition does the source give for CSCC[C@@H]1NC(=O)C(NC(C)=O)CSCC(C(N)=O)NC(=O)CNC(=O)[C@H](CCCNC(=N)N)NC(=O)[C@H](CC(C)C)NC(=O)[C@H](CCCNC(=N)N)NC(=O)[C@@H]2CCCN2C1=O (mixture of isomers) here?
A: 41%

Q: Which inhibition does the source give for CSCCC1NC(=O)[C@H](NC(C)=O)CNC(=O)C[C@@H](C(N)=O)NC(=O)CNC(=O)[C@H](CCCNC(=N)N)NC(=O)[C@H](CC(C)C)NC(=O)[C@H](CCCNC(=N)N)NC(=O)[C@@H]2CCCN2C1=O (single isomer, unassigned) here?
A: 12%

Q: How did the inhibition turn out when CSCC[C@@H]1NC(=O)[C@H](NC(C)=O)CSSC[C@@H](C(N)=O)NC(=O)[C@@H](C)NC(=O)[C@H](CCCNC(=N)N)NC(=O)[C@H](CC(C)C)NC(=O)[C@H](CCCNC(=N)N)NC(=O)[C@@H]2CCCN2C1=O was run?
A: 54%

Q: How did the inhibition turn out when CSCC[C@@H]1NC(=O)[C@H](NC(C)=O)C/C=C\C[C@@H](C(N)=O)NC(=O)CNC(=O)[C@H](CCCNC(=N)N)NC(=O)[C@H](CC(C)C)NC(=O)[C@H](CCCNC(=N)N)NC(=O)[C@@H]2CCCN2C1=O was run?
A: 22%

Q: Which inhibition does the source give for CSCC[C@@H]1NC(=O)[C@H](NC(C)=O)CSSC[C@@H](C(N)=O)NC(=O)CNC(=O)[C@H](CCCNC(=N)N)NC(=O)[C@H](CC(C)C)NC(=O)[C@H](CCCNC(=N)N)NC[C@@H]2CCCN2C1=O here?
A: 0%

Q: With CSCC[C@@H]1NC(=O)[C@H](NC(C)=O)CSSC[C@@H](C(N)=O)NC(=O)CNC(=O)[C@H](CCCNC(=N)N)NC(=O)[C@H](CC(C)C)NC(=O)[C@H](CCCNC(=N)N)NC(=O)[C@@H]2c3ccccc3CCN2C1=O as the molecule, how does the inhibition read?
A: 21%

Q: How did the inhibition turn out when CSCC[C@@H]1NC(=O)[C@H](NC(C)=O)CSSC[C@@H](C(N)=O)NC(=O)CNC(=O)[C@H](CCCNC(=N)N)NC(=O)[C@H](CC(C)C)NC(=O)[C@H](CCCNC(=N)N)NC(=O)c2ccccc2NC1=O was run?
A: 0%

Q: How did the inhibition turn out when CSCC[C@@H]1NC(=O)[C@H](NC(C)=O)CSSC[C@@H](C(N)=O)NC(=O)CNC(=O)[C@H](CCCNC(=N)N)NC(=O)[C@H](CC(C)C)NC(=O)[C@H](CCCNC(=N)N)NC(=O)CN(C)C1=O was run?
A: 22%

Q: Which inhibition does the source give for CSCC[C@H](NC(=O)[C@@H]1CCCN1C(=O)[C@@H](CCCNC(=N)N)[C@H]1CSSC[C@H](N)C(=O)NCC(=O)N[C@@H](CCCNC(=N)N)C(=O)N[C@@H](CC(C)C)C(=O)N1)C(=O)NC(C)=O here?
A: 34%

Q: How did the inhibition turn out when CSCC[C@@H]1NC[C@H](NC(C)=O)CSSC[C@@H](C(N)=O)NC(=O)CNC(=O)[C@H](CCCNC(=N)N)NC(=O)[C@H](CC(C)C)NC(=O)[C@H](CCCNC(=N)N)NC(=O)[C@@H]2CCCN2C1=O (H-[X1]PRLRGC-NH2; disulfide 1-7) was run?
A: 37%

Q: With CSCC[C@@H]1NC(=O)[C@H](NC(C)=O)CNC(=N)NC[C@@H](C(N)=O)NC(=O)CNC(=O)[C@H](CCCNC(=N)N)NC(=O)[C@H](CC(C)C)NC(=O)[C@H](CCCNC(=N)N)NC(=O)[C@@H]2CCCN2C1=O as the molecule, how does the inhibition read?
A: 0%
